Reference: ChEMBL document CHEMBL1137681, “Design, synthesis and characterization of N9/N7-substituted 6-aminopurines as VEGF-R and EGF-R inhibitors” (Eur J Med Chem, 2009)
One block for each compound: values may come before it. The source made the active and inactive calls. No cut-off for these calls is given here.

Key:
[1] = target: Vascular endothelial growth factor receptor 3 (Homo sapiens, UniProt P35916); test: Inhibition of VEGFR3 up to 100 uM
[2] = system: Serine/threonine-protein kinase B-raf (Homo sapiens), P15056 [V600E]; test: Inhibition of BRAF V600E mutant up to 100 uM
Serine/threonine-protein kinase B-raf (Homo sapiens), P15056 [V600E], sequence (P15056 whole entry V600E): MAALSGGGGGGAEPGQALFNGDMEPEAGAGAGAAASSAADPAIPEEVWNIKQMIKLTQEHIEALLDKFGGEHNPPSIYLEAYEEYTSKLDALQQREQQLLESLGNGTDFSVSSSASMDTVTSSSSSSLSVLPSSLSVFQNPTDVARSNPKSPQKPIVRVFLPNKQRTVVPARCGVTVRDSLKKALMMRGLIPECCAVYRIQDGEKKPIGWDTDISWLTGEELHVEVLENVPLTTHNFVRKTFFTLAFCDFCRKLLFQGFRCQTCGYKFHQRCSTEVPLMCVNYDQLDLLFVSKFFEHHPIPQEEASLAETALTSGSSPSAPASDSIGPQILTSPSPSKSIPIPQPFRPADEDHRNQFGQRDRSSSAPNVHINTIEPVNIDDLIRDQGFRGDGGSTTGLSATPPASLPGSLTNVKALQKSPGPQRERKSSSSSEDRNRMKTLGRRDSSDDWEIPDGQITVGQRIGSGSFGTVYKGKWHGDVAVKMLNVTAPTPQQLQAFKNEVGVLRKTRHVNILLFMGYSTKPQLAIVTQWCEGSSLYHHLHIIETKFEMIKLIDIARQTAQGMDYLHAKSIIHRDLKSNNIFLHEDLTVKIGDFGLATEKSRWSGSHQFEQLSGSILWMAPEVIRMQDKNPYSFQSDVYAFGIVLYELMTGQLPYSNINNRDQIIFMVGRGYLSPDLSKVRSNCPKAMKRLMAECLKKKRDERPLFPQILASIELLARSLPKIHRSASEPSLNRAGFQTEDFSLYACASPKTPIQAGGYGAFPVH

[3] = target: Serine/threonine-protein kinase pim-2 (Homo sapiens) (UniProt Q9P1W9); test: Inhibition of PIM2 at 10 uM
[4] = target: Serine/threonine-protein kinase Nek6 (Homo sapiens) (UniProt Q9HC98); test: Inhibition of NEK6 at 10 uM
Serine/threonine-protein kinase Nek6 (Homo sapiens), sequence (Q9HC98 whole entry): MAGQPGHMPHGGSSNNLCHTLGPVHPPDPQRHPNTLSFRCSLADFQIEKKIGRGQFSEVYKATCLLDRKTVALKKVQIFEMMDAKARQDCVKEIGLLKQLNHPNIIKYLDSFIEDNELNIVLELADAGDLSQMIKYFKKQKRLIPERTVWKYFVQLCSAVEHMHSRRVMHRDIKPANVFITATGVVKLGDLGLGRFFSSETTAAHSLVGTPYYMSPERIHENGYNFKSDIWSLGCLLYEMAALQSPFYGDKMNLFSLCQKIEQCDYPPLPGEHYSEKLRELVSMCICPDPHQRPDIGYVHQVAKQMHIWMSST

[5] = target: Mitogen-activated protein kinase 9 (Homo sapiens) (UniProt P45984); test: Inhibition of human JNK2 at 10 uM
[6] = target: Dual specificity tyrosine-phosphorylation-regulated kinase 2 (Homo sapiens) (UniProt Q92630); test: Inhibition of human DYRK2 at 10 uM
Dual specificity tyrosine-phosphorylation-regulated kinase 2 (Homo sapiens), sequence (Q92630 whole entry): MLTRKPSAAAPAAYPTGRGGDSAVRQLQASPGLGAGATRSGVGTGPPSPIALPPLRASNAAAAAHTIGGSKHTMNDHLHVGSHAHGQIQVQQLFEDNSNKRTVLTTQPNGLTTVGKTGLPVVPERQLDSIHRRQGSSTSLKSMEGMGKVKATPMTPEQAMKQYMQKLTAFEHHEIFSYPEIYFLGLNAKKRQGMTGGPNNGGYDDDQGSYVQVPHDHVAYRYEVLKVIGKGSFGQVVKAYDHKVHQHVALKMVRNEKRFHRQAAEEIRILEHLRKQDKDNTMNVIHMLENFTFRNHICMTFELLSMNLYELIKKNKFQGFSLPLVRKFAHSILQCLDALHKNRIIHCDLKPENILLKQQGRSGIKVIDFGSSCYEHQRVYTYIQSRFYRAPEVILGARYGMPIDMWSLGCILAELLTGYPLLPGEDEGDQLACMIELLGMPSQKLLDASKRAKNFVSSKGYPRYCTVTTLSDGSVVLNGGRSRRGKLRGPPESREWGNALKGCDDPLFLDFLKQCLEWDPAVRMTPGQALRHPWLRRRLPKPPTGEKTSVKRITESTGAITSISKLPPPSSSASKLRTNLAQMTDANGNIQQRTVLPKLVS

[7] = target: Rho-associated protein kinase 2 (Rattus norvegicus) (UniProt Q62868); test: Inhibition of rat ROCK2 at 10 uM
[8] = target: Serine/threonine-protein kinase 3 (Homo sapiens) (UniProt Q13188); test: Inhibition of human MST2 at 10 uM
[9] = system: RAC-alpha serine/threonine-protein kinase (Homo sapiens), P31749 [S473D]; test: Inhibition of PKBalpha S473D mutant at 10 uM
[10] = target: Mitogen-activated protein kinase 15 (Homo sapiens) (UniProt Q8TD08); test: Inhibition of ERK8 at 10 uM
[11] = target: Tyrosine-protein kinase SYK (Homo sapiens) (UniProt P43405); test: Inhibition of human SYK at 10 uM
[12] = target: Serine/threonine-protein kinase N2 (Homo sapiens) (UniProt Q16513); test: Inhibition of PRK2 at 10 uM
Serine/threonine-protein kinase N2 (Homo sapiens), sequence (Q16513 whole entry, looked up): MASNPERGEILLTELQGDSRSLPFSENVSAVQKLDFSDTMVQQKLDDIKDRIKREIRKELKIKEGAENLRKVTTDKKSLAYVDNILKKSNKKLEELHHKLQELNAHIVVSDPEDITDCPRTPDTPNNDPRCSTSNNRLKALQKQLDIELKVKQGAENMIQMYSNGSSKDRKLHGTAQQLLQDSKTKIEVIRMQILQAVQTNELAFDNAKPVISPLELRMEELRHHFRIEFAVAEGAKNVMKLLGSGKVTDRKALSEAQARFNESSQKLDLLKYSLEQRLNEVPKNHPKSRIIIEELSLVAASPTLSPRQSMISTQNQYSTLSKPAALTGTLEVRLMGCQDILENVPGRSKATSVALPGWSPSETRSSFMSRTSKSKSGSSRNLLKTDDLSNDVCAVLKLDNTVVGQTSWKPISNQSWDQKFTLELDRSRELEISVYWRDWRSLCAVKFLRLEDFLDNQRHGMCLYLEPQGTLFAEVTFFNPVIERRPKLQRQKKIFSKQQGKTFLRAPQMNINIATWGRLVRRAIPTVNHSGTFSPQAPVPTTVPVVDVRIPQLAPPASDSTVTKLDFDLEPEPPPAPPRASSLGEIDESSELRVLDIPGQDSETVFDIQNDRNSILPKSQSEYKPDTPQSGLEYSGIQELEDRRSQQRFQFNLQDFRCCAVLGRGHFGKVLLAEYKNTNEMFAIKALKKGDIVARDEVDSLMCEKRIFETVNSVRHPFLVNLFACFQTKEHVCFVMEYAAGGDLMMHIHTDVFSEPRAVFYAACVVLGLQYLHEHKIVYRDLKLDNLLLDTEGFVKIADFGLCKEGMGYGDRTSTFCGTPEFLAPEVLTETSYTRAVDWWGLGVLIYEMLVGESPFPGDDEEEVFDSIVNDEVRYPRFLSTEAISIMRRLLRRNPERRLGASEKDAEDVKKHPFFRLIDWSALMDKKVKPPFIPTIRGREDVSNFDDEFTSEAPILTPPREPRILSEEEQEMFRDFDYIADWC

Aurora kinase B = Aurora kinase B (Homo sapiens, UniProt Q96GD4); test: Inhibition of Aurora B up to 100 uM
Procedure, shortened: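 Buffer was HEPES-NaOH pH 7.5 with MgCl2, MnCl2, vanadate, DTT, PEG20000 and 1% DMSO. Run 80 min at 30 °C, quenched with 2% H3PO4, NaCl-washed, then scintillation-counted. IC50 fitted from 10 concentrations tested once each.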

[13] = target: 3-phosphoinositide-dependent protein kinase 1 (PDPK1) (Homo sapiens) (UniProt O15530); test: Inhibition of PDK1 (delta 1-51) at 10 uM
[14] = target: Cyclin-dependent kinase 2 (Homo sapiens) (UniProt P24941); test: Inhibition of CDK2/cyclin A at 10 uM
[15] = target: Ribosomal protein S6 kinase alpha-3 (Homo sapiens) (UniProt P51812); test: Inhibition of RSK2 at 10 uM
[16] = target: Serine/threonine-protein kinase PAK 5 (Homo sapiens) (UniProt Q9P286); test: Inhibition of human PAK5 at 10 uM
[17] = target: Serine/threonine-protein kinase PAK 6 (Homo sapiens) (UniProt Q9NQU5); test: Inhibition of human PAK6 at 10 uM
Serine/threonine-protein kinase PAK 6 (Homo sapiens), sequence (Q9NQU5 whole entry, looked up): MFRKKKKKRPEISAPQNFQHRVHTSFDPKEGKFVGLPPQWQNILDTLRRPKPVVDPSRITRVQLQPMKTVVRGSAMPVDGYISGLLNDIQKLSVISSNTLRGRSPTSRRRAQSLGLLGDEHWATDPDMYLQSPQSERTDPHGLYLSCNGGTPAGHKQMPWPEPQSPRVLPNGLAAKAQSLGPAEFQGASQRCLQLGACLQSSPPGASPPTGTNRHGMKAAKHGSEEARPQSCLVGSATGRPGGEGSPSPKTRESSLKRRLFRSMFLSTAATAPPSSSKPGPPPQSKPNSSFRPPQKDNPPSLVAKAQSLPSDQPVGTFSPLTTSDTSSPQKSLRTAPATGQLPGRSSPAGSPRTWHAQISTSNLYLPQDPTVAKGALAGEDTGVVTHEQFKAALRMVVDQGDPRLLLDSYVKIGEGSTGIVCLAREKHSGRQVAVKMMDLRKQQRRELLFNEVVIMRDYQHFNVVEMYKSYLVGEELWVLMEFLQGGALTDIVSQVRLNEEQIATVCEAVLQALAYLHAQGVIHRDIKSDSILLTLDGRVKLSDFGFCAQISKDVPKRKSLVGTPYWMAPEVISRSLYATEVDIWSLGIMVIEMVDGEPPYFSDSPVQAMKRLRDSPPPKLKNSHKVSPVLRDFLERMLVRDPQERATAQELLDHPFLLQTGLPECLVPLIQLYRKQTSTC

[18] = system: Ribosomal protein S6 kinase beta-1 (Homo sapiens), P23443 [T412E]; test: Inhibition of S6K1 T412E mutant at 10 uM
[19] = target: Mitogen-activated protein kinase 8 (Homo sapiens) (UniProt P45983); test: Inhibition of JNK1alpha1 at 10 uM
[20] = target: Dual specificity tyrosine-phosphorylation-regulated kinase 1A (Rattus norvegicus) (UniProt Q63470); test: Inhibition of rat DYRK1a at 10 uM
[21] = target: Inhibitor of nuclear factor kappa-B kinase subunit epsilon (Homo sapiens) (UniProt Q14164); test: Inhibition of human IKKe at 10 uM
[22] = Inhibition of PKA at 10 uM
[23] = Inhibition of CK2 at 10 uM
[24] = target: Maternal embryonic leucine zipper kinase (Homo sapiens) (UniProt Q14680); test: Inhibition of human MELK at 10 uM
[25] = target: Tyrosine-protein kinase CSK (Homo sapiens) (UniProt P41240); test: Inhibition of CSK at 10 uM
[26] = target: Protein kinase C zeta type (Homo sapiens) (UniProt Q05513); test: Inhibition of human PKCzeta at 10 uM
[27] = target: MAP kinase-interacting serine/threonine-protein kinase 2 (Homo sapiens) (UniProt Q9HBH9); test: Inhibition of MNK2alpha at 10 uM
[28] = target: Ribosomal protein S6 kinase alpha-1 (Rattus norvegicus) (UniProt Q63531); test: Inhibition of rat MAPKAP-K1a at 10 uM
[29] = target: Serine/threonine-protein kinase PAK 4 (Homo sapiens) (UniProt O96013); test: Inhibition of human PAK4 at 10 uM
[30] = target: Mitogen-activated protein kinase 13 (Homo sapiens) (UniProt O15264); test: Inhibition of SAPK4 at 10 uM
[31] = target: Serine/threonine-protein kinase BRSK2 (Homo sapiens) (UniProt Q8IWQ3); test: Inhibition of human BRSK2 at 10 uM
[32] = target: Serine/threonine-protein kinase Nek2 (Homo sapiens) (UniProt P51955); test: Inhibition of NEK2a at 10 uM
[33] = target: Ephrin type-A receptor 2 (Homo sapiens) (UniProt P29317); test: Inhibition of human EPHA2 at 10 uM
[34] = target: Mitogen-activated protein kinase 14 (Homo sapiens) (UniProt Q16539); test: Inhibition of SAPK2a at 10 uM
[35] = target: Mitogen-activated protein kinase 11 (Homo sapiens) (UniProt Q15759); test: Inhibition of SAPK2b at 10 uM
[36] = target: MAP kinase-activated protein kinase 5 (Homo sapiens) (UniProt Q8IW41); test: Inhibition of PRAK at 10 uM
MAP kinase-activated protein kinase 5 (Homo sapiens), sequence (Q8IW41 whole entry): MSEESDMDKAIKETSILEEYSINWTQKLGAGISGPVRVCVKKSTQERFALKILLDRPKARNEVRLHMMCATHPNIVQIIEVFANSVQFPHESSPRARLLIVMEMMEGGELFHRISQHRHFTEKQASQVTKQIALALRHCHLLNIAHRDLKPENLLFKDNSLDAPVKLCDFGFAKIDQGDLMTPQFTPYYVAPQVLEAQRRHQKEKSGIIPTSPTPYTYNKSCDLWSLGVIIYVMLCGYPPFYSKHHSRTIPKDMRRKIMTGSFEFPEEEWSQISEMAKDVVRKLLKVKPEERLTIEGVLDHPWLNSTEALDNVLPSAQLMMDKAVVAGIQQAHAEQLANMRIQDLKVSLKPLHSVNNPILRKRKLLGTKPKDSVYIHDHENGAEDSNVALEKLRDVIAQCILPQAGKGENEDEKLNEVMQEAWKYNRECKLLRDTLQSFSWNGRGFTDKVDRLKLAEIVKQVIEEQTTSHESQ

[37] = target: Serine/threonine-protein kinase 26 (Homo sapiens) (UniProt Q9P289); test: Inhibition of human MST4 at 10 uM
[38] = target: Serine/threonine-protein kinase D1 (Homo sapiens) (UniProt Q15139); test: Inhibition of human PKD1 at 10 uM
[39] = target: Homeodomain-interacting protein kinase 2 (Homo sapiens) (UniProt Q9H2X6); test: Inhibition of human HIPK2 at 10 uM
Homeodomain-interacting protein kinase 2 (Homo sapiens), sequence (Q9H2X6 whole entry, looked up): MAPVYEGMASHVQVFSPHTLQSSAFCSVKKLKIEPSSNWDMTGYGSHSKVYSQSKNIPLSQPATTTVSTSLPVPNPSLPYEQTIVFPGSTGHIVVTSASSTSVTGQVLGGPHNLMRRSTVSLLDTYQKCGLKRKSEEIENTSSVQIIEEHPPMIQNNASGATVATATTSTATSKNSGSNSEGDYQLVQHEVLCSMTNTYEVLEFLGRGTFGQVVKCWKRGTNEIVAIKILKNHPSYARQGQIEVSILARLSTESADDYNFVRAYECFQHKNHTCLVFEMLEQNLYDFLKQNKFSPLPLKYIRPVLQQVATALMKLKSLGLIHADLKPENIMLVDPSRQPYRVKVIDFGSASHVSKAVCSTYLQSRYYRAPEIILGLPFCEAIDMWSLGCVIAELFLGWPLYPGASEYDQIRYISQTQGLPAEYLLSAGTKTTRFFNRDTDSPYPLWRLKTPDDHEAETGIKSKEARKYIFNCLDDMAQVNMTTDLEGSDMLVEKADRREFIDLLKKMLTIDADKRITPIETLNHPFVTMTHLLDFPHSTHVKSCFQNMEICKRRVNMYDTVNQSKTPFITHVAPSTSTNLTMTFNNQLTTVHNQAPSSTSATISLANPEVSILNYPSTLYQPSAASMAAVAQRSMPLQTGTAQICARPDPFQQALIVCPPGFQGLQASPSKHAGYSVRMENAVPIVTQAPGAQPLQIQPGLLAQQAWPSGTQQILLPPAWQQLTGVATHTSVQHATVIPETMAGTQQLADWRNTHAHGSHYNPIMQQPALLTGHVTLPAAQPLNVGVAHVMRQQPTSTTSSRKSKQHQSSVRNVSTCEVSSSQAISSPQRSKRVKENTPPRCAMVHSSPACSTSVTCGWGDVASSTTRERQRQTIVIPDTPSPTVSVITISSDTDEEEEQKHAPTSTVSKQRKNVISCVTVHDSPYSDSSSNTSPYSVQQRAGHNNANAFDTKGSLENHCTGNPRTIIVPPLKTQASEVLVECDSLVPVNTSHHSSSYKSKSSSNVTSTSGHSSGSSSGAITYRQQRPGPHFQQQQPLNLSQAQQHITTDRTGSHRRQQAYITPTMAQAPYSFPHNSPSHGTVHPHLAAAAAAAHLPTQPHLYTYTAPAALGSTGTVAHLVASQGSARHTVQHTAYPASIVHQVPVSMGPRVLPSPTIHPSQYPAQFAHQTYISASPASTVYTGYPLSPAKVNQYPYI

[40] = target: Serine/threonine-protein kinase PLK1 (Homo sapiens) (UniProt P53350); test: Inhibition of human okadaic acid sensitive PLK1 at 10 uM
[41] = target: Eukaryotic elongation factor 2 kinase (Homo sapiens) (UniProt O00418); test: Inhibition of human EF2K at 10 uM
[42] = target: Calcium/calmodulin-dependent protein kinase type 1 (Homo sapiens) (UniProt Q14012); test: Inhibition of CAMK1 at 10 uM
[43] = target: Mitogen-activated protein kinase 12 (Homo sapiens) (UniProt P53778); test: Inhibition of SAPK3 at 10 uM
[44] = target: Serine/threonine-protein kinase B-raf (Homo sapiens, UniProt P15056, V600E); test: Inhibition of BRAF V600E mutant
Serine/threonine-protein kinase B-raf, sequence (P15056 whole entry V600E): as the sequence (P15056 whole entry V600E) above

inhibition [1]: inactive
Structure (SMILES): Nc1ncnc2ncn(CC(=O)c3ccccc3)c12

inhibition [2]: inactive
inhibition [3]: inactive
inhibition [4]: inactive
inhibition [5]: inactive
inhibition [6]: inactive
inhibition [7]: inactive
inhibition [8]: inactive
inhibition [9]: inactive
inhibition [11]: inactive
inhibition [12]: inactive
inhibition (Aurora kinase B): inactive
inhibition [13]: inactive
inhibition [14]: inactive
inhibition [15]: inactive
inhibition [16]: inactive
inhibition [17]: inactive
inhibition [18]: inactive
inhibition [19]: inactive
inhibition [20]: inactive
inhibition [21]: inactive
inhibition [22]: inactive
inhibition [23]: inactive
inhibition [24]: inactive
inhibition [25]: inactive
inhibition [26]: inactive
inhibition [27]: inactive
inhibition [28]: inactive
inhibition [29]: inactive
inhibition [30]: inactive
inhibition [31]: inactive
inhibition [32]: inactive
inhibition [33]: inactive
inhibition [34]: inactive
inhibition [35]: inactive
inhibition [36]: inactive
inhibition [37]: inactive
inhibition [38]: inactive
inhibition [39]: inactive
inhibition [40]: inactive
inhibition [41]: inactive
inhibition [42]: inactive
inhibition [43]: inactive
Structure (SMILES): Nc1ncnc2ncn(CC(=O)c3c[nH]c4ccccc34)c12
inhibition [10]: inactive

IC50 [44]: 82 µM
Structure (SMILES): Nc1ncnc2c1ncn2CC(=O)c1c[nH]c2ccccc12
